Reference: paper PMC3580179 (Biopharmaceutics & drug disposition, 2010)
Several values for one entry are separate records, joined by “and”; a condition that tells them apart may be missing. Equal values may be shown once. Read-outs that look alike come from different tables or passages of the source. Marks after values point to notes of the source that are not given here.

How the values were obtained:
[1] = Blood cell partitioning; assay type: in vitro ADME; conditions: rat, fresh pooled rat blood
How it was run: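 Fresh pooled rat blood spiked 1:100 with test compound in methanol (final 10 μg/mL). Incubated 2 h at 37°C in a shaking water bath. Plasma separated at once by centrifugation and assayed by HPLC-UV to give the blood-to-plasma concentration ratio (CB/CP). Run in triplicate.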

[2] = Pharmacokinetics after intravenous administration to rats; assay type: in vivo, male Sprague-Dawley rats; conditions: rat; for MRT / Vd / clearance / half-life / AUC(0-inf): male, Sprague-Dawley; for AUC(0-inf): AUC0-∞
How it was run: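 Male Sprague-Dawley rats (250–300 g) with jugular vein cannulae, fed antioxidant-free AIN-76A diet and acclimatized 3 days. Single i.v. dose of 10 or 20 mg/kg via cannula in Cremophor EL/tween-80/ethanol/water (2:1:1:6). Blood (200 μL) sampled from 2 min to 36 h; plasma stored at −80°C and assayed by HPLC-UV. Non-compartmental analysis: log-linear trapezoidal AUC, CL = Dose/AUC0-∞, MRT = AUMC0-∞/AUC0-∞.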

[3] = Pharmacokinetics after oral administration to rats; assay type: in vivo, male Sprague-Dawley rats; conditions: rat; for Cmax / AUC(0-inf) / MRT / half-life: male, Sprague-Dawley, po
[4] = assay type: in vivo, Nrf2 knockout C57BL/6J (−/−) mice; conditions: for AUC0-∞ /Dose: Nrf2(−/−) mice; for AUC, folds increase: Nrf2(−/−) vs Nrf2(+/+) mice; for AUC / Cmax / MRT / Tmax / half-life: male, C57BL/6J, mouse, plasma
How it was run: (§1)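 Age-matched male C57BL/6J mice, Nrf2 (+/+) or (−/−), 10–15 weeks old, on AIN-76A diet from 3 days before dosing. Dosed 500 mg/kg by oral gavage after an overnight fast, or 100 mg/kg i.p.; vehicle Cremophor EL/tween-80/ethanol/water (2:1:1:6). Composite sampling by heart puncture from 2 min (i.p. only) or 7.5 min to 36 h, three mice per time point. Non-compartmental analysis; t1/2 = ln2/kel from terminal slope.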

[5] = assay type: in vivo, Nrf2 wild type C57BL/6J (+/+) mice; conditions: for AUC / Cmax / MRT / Tmax: male, C57BL/6J, mouse, plasma
How it was run: as §1

[6] = p.o. 250 mg/kg, regular emulsion

O=C(CC(=O)c1ccccc1)c1ccccc1 [DBM, 1,3-Diphenyl-1,3-propanedione]
blood plasma ratio at 2 h, 10 μg/mL [1]: 0.93 ± 0.19 | MRT ([2]; plasma, iv, 10 mg/kg): 10.4 ± 3.33 h | Vd ([2]; plasma, iv, 10 mg/kg): 6.75 ± 1.85 L/kg | clearance ([2]; plasma, iv, 10 mg/kg): 11.8 mL/min/kg | half-life ([2]; plasma, iv, 10 mg/kg): 14.4 ± 5 h | AUC(0-inf) ([2]; plasma, iv, 10 mg/kg, i.v. 10 mg/kg): 16500 ± 7850 ng·h/mL | MRT ([2]; plasma, iv, 20 mg/kg): 10.2 ± 6.1 h | Vd ([2]; plasma, iv, 20 mg/kg): 7.35 ± 4.26 L/kg | clearance ([2]; plasma, iv, 20 mg/kg): 12 mL/min/kg | half-life ([2]; plasma, iv, 20 mg/kg): 12 ± 5.34 h | AUC(0-inf) ([2]; plasma, iv, 20 mg/kg, i.v. 20 mg/kg): 27900 ± 2400 ng·h/mL | clearance ([2]; whole blood, intravenous, 10 mg/kg): ~12.7 mL/min/kg | AUC0-∞ /Dose ([2]; i.v. 10 mg/kg, 10 mg/kg): 1.65 (μg·h/mL)/(mg/kg) and 1.65 ± 0.79 (μg·h/mL)/(mg/kg) | AUC0-∞ ([2]; i.v. 20 mg/kg, 20 mg/kg): 28000 ± 2400 ng·h/mL | AUC0-∞ /Dose ([2]; i.v. 20 mg/kg, 20 mg/kg): 1.40 (μg·h/mL)/(mg/kg) and 1.40 ± 0.12 (μg·h/mL)/(mg/kg) | Cmax ([3]; in vivo, 250 mg/kg): 2880 ± 740 ng/mL | AUC(0-inf) ([3]; plasma, 10 mg/kg): 2250 ± 330 ng·h/mL | Cmax ([3]; plasma, 10 mg/kg): 340 ± 40 ng/mL | MRT ([3]; plasma, 10 mg/kg): 7.6 ± 2.3 h | half-life ([3]; plasma, 10 mg/kg): 11 ± 3 h | AUC(0-inf) ([3]; plasma, 50 mg/kg): 9460 ± 1620 ng·h/mL | Cmax ([3]; plasma, 50 mg/kg): 1500 ± 410 ng/mL | MRT ([3]; plasma, 50 mg/kg): 9.4 ± 2 h | half-life ([3]; plasma, 50 mg/kg): 9.3 ± 2 h | AUC(0-inf) ([3]; plasma, 250 mg/kg): 30400 ± 6890 ng·h/mL | Cmax ([3]; plasma, 250 mg/kg): 3020 ± 660 ng/mL | MRT ([3]; plasma, 250 mg/kg): 12 ± 4.3 h | half-life ([3]; plasma, 250 mg/kg): 11 ± 8 h | AUC0-∞ /Dose ([3]; p.o. 10 mg/kg, regular emulsion): 0.225 ± 0.033 (μg·h/mL)/(mg/kg) | Ka (absorption rate constant) ([3]; p.o. 50 mg/kg, regular emulsion, Gastroplus three-compartment fitting): 0.029 ± 0.046 h⁻¹ | AUC0-∞ /Dose [3, 6]: 0.122 ± 0.027 ^a (μg·h/mL)/(mg/kg) | fraction absorbed in GIT (deconvolution analysis) [3, 6]: 10.8% | Tmax ([3]; p.o. 250 mg/kg, regular emulsion, 250 mg/kg): 4.0 ± 2.0 h | AUC0-∞ /Dose ([4]; i.p. 100 mg/kg): 0.221 (μg·h/mL)/(mg/kg) | AUC0-∞ /Dose ([4]; p.o. 500 mg/kg): 0.171 (μg·h/mL)/(mg/kg) | AUC, folds increase ([4]; i.p. 100 mg/kg): 2.3 fold | AUC, folds increase ([4]; p.o. 500 mg/kg): 1.3 fold | apparent terminal half-life, fold increase ([4]; Nrf2 knockout vs wild type mice, i.p. 100 mg/kg): 2 fold | AUC ([4]; ip, 100 mg/kg): 22100 ng·h/mL | Cmax ([4]; ip, 100 mg/kg): 6860 ng/mL | MRT ([4]; ip, 100 mg/kg): 5.15 h | Tmax ([4]; ip, 100 mg/kg): 0.25 h | half-life ([4]; ip, 100 mg/kg): 5.04 h | AUC ([4]; po, 500 mg/kg): 85600 ng·h/mL | Cmax ([4]; po, 500 mg/kg): 17400 ng/mL | MRT ([4]; po, 500 mg/kg): 6.36 h | Tmax ([4]; po, 500 mg/kg): 0.25 h | half-life ([4]; po, 500 mg/kg): 8.52 h | AUC0-∞ /Dose ([5]; Nrf2(+/+) mice, i.p. 100 mg/kg): 0.096 (μg·h/mL)/(mg/kg) | AUC0-∞ /Dose ([5]; Nrf2(+/+) mice, p.o. 500 mg/kg): 0.129 (μg·h/mL)/(mg/kg) | Apparent terminal t1/2 ([5]; Nrf2(+/+) mice, p.o. 500 mg/kg, 500 mg/kg): 6.09 h | AUC ([5]; ip, 100 mg/kg): 9620 ng·h/mL | Cmax ([5]; ip, 100 mg/kg): 4560 ng/mL | MRT ([5]; ip, 100 mg/kg): 2.76 h | Tmax ([5]; ip, 100 mg/kg): 0.25 h | AUC ([5]; po, 500 mg/kg): 64600 ng·h/mL | Cmax ([5]; po, 500 mg/kg): 23200 ng/mL | MRT ([5]; po, 500 mg/kg): 4.73 h | Tmax ([5]; po, 500 mg/kg): 0.25 h | peak plasma concentration ([5]; mice, i.p. 100 mg/kg, genotype not given, context Nrf2(+/+)): 20.4 µM
